TRPC6 inh – mouse TRPC6 channel inhibitors, primary screen, cell-based, HEK293, membrane potential dye. Short transient receptor potential channel 6 (Mus musculus), Q61143. ACh-evoked depolarization; active compounds read low. B-score at 10 µM. actives 1.1% (n = 310,000);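 active = B-score under library mean minus 3 SD, initial fluorescence not abnormally high, positive integrated signal ratio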;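 also: B-score derived from integrated fluorescence ratio over the kinetic read; more negative B-score means stronger inhibition of depolarization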
TRPC4 PAM – positive allosteric modulators of TRPC4, primary screen, cell-based, mouse TRPC4beta, HEK293 mu-opioid, Fluo-4 calcium; DAMGO EC20, Fluo-4 Ca2+ flux; active compounds read high; actives 0.42% (n = 310,000); B-score at 10 µM; Short transient receptor potential channel 4 (Mus musculus), Q9QUQ5;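 active = B-score of calcium response area above 5 SD of library B-scores, with initial fluorescence ratio within 5 SD of library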
TRPC4 inh – inhibitors of mouse TRPC4 channel, primary screen, Fluo4 calcium, HEK293 TRPC4beta/mu-opioid cells | DAMGO-evoked Fluo4 calcium flux; active compounds read low | AID 2247, 2010 | B-score at 10 µM | Short transient receptor potential channel 4 (Mus musculus), Q9QUQ5 | actives 0.39% (n = 300,000);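 active = B-score over 3 SD under the library average, no early fluorescence shift, positive overall ratio signal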
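Assay system: HEK293 cells with stable TRPC4beta plus mu-opioid receptor expression. Dosing: single dose. Measured by: Fluo4 Ca2+ flux fluorescence. Also added: DAMGO in two steps, submaximal then maximal. Read-out: B score from integrated Fluo4 fluorescence ratio.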
TRPC6 act – mouse TRPC6 channel activators, primary screen, cell-based, HEK293, membrane potential dye | Short transient receptor potential channel 6 (Mus musculus), Q61143 | HEK293-TRPC6 membrane potential dye fluorescence; active compounds read high | B-score at 10 µM | actives 0.13% (n = 310,000) | AID 2550, 2010;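 active = B-score of the integrated fluorescence ratio above library mean plus 3 SD, and starting fluorescence ratio within library mean plus 5 SD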;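 also: higher score means more depolarization so channel activation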
TRPC4 act – activators of mouse TRPC4 channel, primary screen, Fluo4 calcium, HEK293 TRPC4beta/mu-opioid cells | Short transient receptor potential channel 4 (Mus musculus), Q9QUQ5 | Fluo4 calcium fluorescence; active compounds read high | B-score at 10 µM | actives 0.49% (n = 310,000) | AID 2237, 2010;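 active = B-score above 5 SD of library B-scores, and initial fluorescence ratio not above library mean plus 5 SD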;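 also: positive B-score marks a calcium rise read as TRPC4 activation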
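Material: TRPC4beta and mu-opioid receptor HEK293 stable cells | Incubation: 45 min room-temperature Fluo4 loading, 110 s read | Detection: Kinetic Fluo4 calcium fluorescence | Measure: Integrated baseline-normalised fluorescence ratio, converted to per-well B score | Benchmarks: Low control buffer alone, high control maximal DAMGO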
TRPC4 spec 2 – second selectivity test of TRPC6 inhibitors: effect on mouse TRPC4 | inhibition, % at 10 µM | HEK293 TRPC4/MOR, membrane potential dye fluorescence; channel activated by saturating DAMGO dose | actives 42% (n = 920) | shares compounds with TRPC6 inh;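 active = compounds whose fluorescence signal differed from control wells by over 3 SD, either direction, in both duplicate plates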
TRPC4 spec – mouse TRPC4 modulation by TRPC6 hits, confirmation, selectivity assay for TRPC6 inhibitor project, cell-based, HEK293 TRPC4/mu-opioid, membrane potential dye; membrane potential fluorescence; activity change, negative = inhibition, % at 10 µM; actives 61% (n = 920); AID 2777, 2010; shares compounds with TRPC6 inh;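 active = rise or fall in signal beyond 3 SD of buffer-only wells in both replicate plates, either sign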;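 also: integrated kinetic ratio of fluorescence range over baseline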
HEK293 MPD ctr 2-1 – nonspecific membrane potential effects, parental HEK293, confirmation, counter-screen for TRPC6 inhibitor project, cell-based, second counter screen; shares compounds with TRPC6 inh; parental HEK293 membrane potential dye fluorescence; maximal acetylcholine challenge after compound addition; signal change vs control, % at 10 µM; actives 31% (n = 920); AID 2779, 2010;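 active = membrane potential signal moving either way by over 3 SD of the maximum-effect control, in both duplicate plates, meaning non-specific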
HEK293 MPD ctr-1 – membrane potential modulation in parental HEK293, confirmation, counter-screen for TRPC6 inhibitor project, cell-based; membrane potential signal change, % at 10 µM; actives 60% (n = 920); parental HEK293 membrane potential dye fluorescence; AID 2780, 2010; shares compounds with TRPC6 inh;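 active = membrane potential signal shifting up or down by more than 3 SD of buffer-only wells, on both duplicate plates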
HEK293 MPD ctr-2 – parental HEK293 membrane potential modulation, confirmation, counter-screen for TRPC6 modulator project, cell-based. shares compounds with TRPC6 inh. membrane potential dye fluorescence. membrane potential signal change, % at 10 µM. actives 51% (n = 2,400). AID 488924, 2010;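 active = membrane potential signal moves up or down beyond 5 SD from buffer-only wells, on both duplicate plates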
HEK293 MPD ctr 2-2 – second counter-screen for TRPC6 modulators: effect in parental HEK293 cells; inhibition, % at 10 µM; actives 14% (n = 2,400); shares compounds with TRPC6 inh; membrane potential dye fluorescence; after compound, maximal acetylcholine stimulation;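 active = membrane potential signal drops by more than 5 SD from the mean control signal, in both duplicate plates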
TRPC4/MOR mod – TRPC4 modulation by TRPC6 hit compounds, confirmation, selectivity assay for TRPC6 modulator project, cell-based, HEK293 TRPC4/mu-opioid, membrane potential dye, mouse; shares compounds with TRPC6 inh; membrane potential fluorescence; percent change from control (negative = decrease, positive = increase), % at 10 µM; actives 69% (n = 2,400); AID 488927, 2010;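 active = membrane potential signal moved up or down beyond 5 SD of buffer control wells, in both duplicate plates, actives on both sides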
TRPC4/MOR inh 2 – second selectivity test of TRPC6 modulators against mouse TRPC4 | shares compounds with TRPC6 inh | HEK293 TRPC4/mu-opioid, membrane potential dye fluorescence; stimulated with maximal-effect DAMGO | inhibition, % at 10 µM | actives 55% (n = 2,400) | AID 488928;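 active = drop in membrane potential signal beyond 5 SD of the control wells in both duplicate plates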;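 also: TRPC4 counter screen for TRPC6 hits run under conditions tuned for TRPC6 not TRPC4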
TRPC6 inh conf – mouse TRPC6 channel inhibitors, confirmation, HEK293 cells, membrane potential dye, duplicate. actives 43% (n = 3,300). inhibition, % at 10 µM. ACh-evoked depolarization. shares compounds with TRPC6 inh. AID 488960, 2010;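 active = fluorescence ratio falls more than 5 SD below the full-stimulation control mean, in both duplicate runs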;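 also: integrated fluorescence ratio of peak minus minimum over baseline after agonist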
TRPC6 act confirm – mouse TRPC6 channel activators, confirmation, HEK293 cells, membrane potential dye, duplicate; actives 11% (n = 2,800); AID 488961, 2010; shares compounds with TRPC6 inh; HEK293-TRPC6 membrane potential dye fluorescence, FDSS; activation, % at 10 µM;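 active = ratio signal rise beyond 5 SD above unstimulated control wells' mean, seen in both duplicate runs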
A number is an active result; - = inactive; . = no result given. Compounds with a hit are over-represented: about 2.3% of the library has one in this group of screens.

SMILES	TRPC6 inh	TRPC4 PAM	TRPC4 inh	TRPC6 act	TRPC4 act	HEK293 MPD ctr-2	HEK293 MPD ctr 2-2	TRPC4/MOR mod	TRPC4/MOR inh 2	TRPC6 inh conf	TRPC6 act confirm	others
Cc1nn2c(NCCCN(C)C)c3c(nc2c1-c1ccccc1)CCC3	-7.9	-	-	-	-	-167%	-	-30%	55%	-	-
Nc1nc(N2CCN(C(=O)c3ccco3)CC2)nc2ccccc12	-7.51	-	-	-	-	.	.	.	.	-	-	TRPC4 spec 2=-;TRPC4 spec=-23.0%;HEK293 MPD ctr 2-1=-;HEK293 MPD ctr-1=-411.5%
Cc1ccc(S(=O)(=O)N(C)C)cc1NC(=S)NNC(=O)C(N)=O	-	-	-	-	-	.	.	.	.	.	.
Cc1cc(N2CCN(S(=O)(=O)c3ccccc3)CC2)c2ccccc2n1	-8.9	-	-	-	-	-187.0%	-	-31.0%	68.5%	48.0%	-
COc1ccc(-c2csc(N=C(N)N)n2)cc1	-	-	-	-	-	.	.	.	.	.	.
O=C(COc1ccc(Br)cc1CO)Nc1ccc(F)cc1	-	-	-	-	-	.	.	.	.	.	.
CCn1c2c(c(=N)c3ccccc31)CCC2	-11	-	-	-	-	.	.	.	.	72%	-	TRPC4 spec 2=68%;TRPC4 spec=-34%;HEK293 MPD ctr 2-1=-12%;HEK293 MPD ctr-1=-593%
COC(=O)/C=C1\SC(=NC(=O)c2ccc(C)cc2)NC1=O	-	-	-	-	-	.	.	.	.	.	.
O=C(COc1ccc2ccccc2c1)Nc1ccccc1C(=O)O	-	-	-	-	-	.	.	.	.	.	.
O=C1/C(=C/c2ccccn2)SC(=S)N1N1CCOCC1	-	-	-	-	-	.	.	.	.	.	.

Source: PubChem (Johns Hopkins Ion Channel Center)
